Assays:
B16 [1] = assay: Cytotoxic activity against solid tumor, B16 (murine melanoma) Concentration of agent required to reduce cell viability by 90%; format: functional; details: Mus musculus
In short: (§1)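 Modified MTT assay. Cells seeded per well with graded drug: CHO 2.5 × 10^3, B16 5 × 10^3, P388 and LLC 10^4, HL-60 and LoVo 5 × 10^4. After 68 h, MTT (2.5 mg/mL) added for 4 h at 37 °C. Formazan dissolved in DMSO and A550 read. Inhibition taken as fractional A550 decrease vs control. IC50/IC90 from Chou's median-effect equation.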

B16 [2] = assay: Cytotoxic activity against solid tumor, B16 (murine melanoma) Concentration of agent required to reduce cell viability by 50%; format: functional, cell-based; details: Mus musculus; in short: as §1
CHO [3] = assay: Cytotoxic activity against solid tumor, CHO (Chinese hamster ovaric carcinoma) Concentration of agent required to reduce cell viability by 50%; format: functional, cell-based; details: Cricetulus griseus; in short: as §1
CHO [4] = assay: Cytotoxic activity against solid tumor, CHO (Chinese hamster ovaric carcinoma) Concentration of agent required to reduce cell viability by 90%; format: functional; details: Cricetulus griseus; in short: as §1
HL-60 [5] = assay: Cytotoxic activity against Human promyelocytic Leukemia HL-60 Concentration of agent required to reduce cell viability by 90%; format: functional; in short: as §1
HL-60 [6] = assay: Relative cytotoxicity against Human promyelocytic Leukemia(HL-60) cells; Value is in range, activity expressed as IC90; format: functional
In short: (§2)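 Second-stage assay on HL-60 (5 × 10^4/well) and soybean-agglutinin-negative mononuclear marrow cells (5 × 10^5/well) from six healthy donors. Four wells per concentration, 48 h at 37 °C, then [125I]iododeoxyuridine plus fluorodeoxyuridine for 18 h. Inhibition from fractional uptake decrease; IC50/IC90 by median-effect equation. Ranges are antilog(mean log ± 2SD); ratios use mean antilogs.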

HL-60 [7] = assay: Cytotoxic activity against Human promyelocytic Leukemia HL-60 Concentration of agent required to reduce cell viability by 50%; format: functional, cell-based; in short: as §1
HL-60 [8] = assay: Relative cytotoxicity against Human promyelocytic Leukemia(HL-60) cells; Value is in range, activity expressed as IC50; format: functional, cell-based; in short: as §2
Homo sapiens [9] = organism: Homo sapiens; assay: Relative cytotoxicity against Human bone marrow samples; Value is in range, activity expressed as IC50; format: functional; in short: as §2
Homo sapiens [10] = organism: Homo sapiens; assay: Relative cytotoxicity against Human bone marrow samples; Value is in range, activity expressed as IC90; format: functional; in short: as §2
LoVo [11] = assay: Cytotoxic activity against solid tumor, LoVo, (human colon adenocarcinoma) Concentration of agent required to reduce cell viability by 90%; format: functional; in short: as §1
LoVo [12] = assay: Cytotoxic activity against solid tumor, LoVo, (human colon adenocarcinoma) Concentration of agent required to reduce cell viability by 50%; format: functional, cell-based; in short: as §1
[13] = test system: Lewis lung carcinoma cell line; assay: Cytotoxic activity against solid tumor LLC(Lewis lung carcinoma), concentration of agent required to reduce cell viability by 50%; format: functional, cell-based; details: Mus musculus; in short: as §1
[14] = test system: Lewis lung carcinoma cell line; assay: Cytotoxic activity against solid tumor LLC(Lewis lung carcinoma), concentration of agent required to reduce cell viability by 90%; format: functional; details: Mus musculus; in short: as §1
P388 [15] = assay: Cytotoxic activity against Murine Lymphocytic Leukemia P388 Concentration of agent required to reduce cell viability by 50%; format: functional, cell-based; details: Mus musculus; in short: as §1
P388 [16] = assay: Cytotoxic activity Murine Lymphocytic Leukemia P388 Concentration of agent required to reduce cell viability by 90%; format: functional; details: Mus musculus; in short: as §1
P388 [17] = assay: In vivo antitumor activity against Murine P388 Leukemia at 25 mg/kg dose;(Median survival time of treated mice)/(median survival time of controls) x100; format: functional, Mus musculus
In short: (§3)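 Female BD2F1 mice (8 weeks, 20-22 g), eight per group, given 10^5 P388 cells ip on day 0. From 24 h later, drug was given ip once daily for 9 days as a micronized suspension in 0.5% carboxymethylcellulose. Deaths were recorded daily over a 33-day study. %T/C = median survival time of treated / median survival time of controls × 100; >125 taken as significant.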

P388 [18] = assay: In vivo antitumor activity against Murine P388 Leukemia at 50 mg/kg dose;(Median survival time of treated mice)/(median survival time of controls) x100; format: functional, Mus musculus; in short: as §3
P388 [19] = assay: In vivo antitumor activity against Murine P388 Leukemia at 75 mg/kg dose;(Median survival time of treated mice)/(median survival time of controls) x100; format: functional, Mus musculus; in short: as §3
P388 [20] = assay: In vivo antitumor activity against Murine P388 Leukemia at 100 mg/kg dose;(Median survival time of treated mice)/(median survival time of controls) x100; format: functional, Mus musculus; in short: as §3
[21] = Ratio of antilog(mean log IC90 in bone marrow sample) and antolog(mean log IC90) in HL-60); format: functional; in short: as §2
[22] = Ratio of antilog(mean log IC50 in bone marrow sample) and antolog(mean log IC50) in HL-60); format: functional; in short: as §2
[23] = Ratio of antilog(mean log IC50 in bone marrow sample) and antolog(mean log IC90) in HL-60); format: functional; in short: as §2
B16 [24] = assay: Cytotoxic activity against solid tumor, B16 (murine melanoma) concentration of agent required to reduce cell viability by 50%; format: functional, cell-based; details: Mus musculus; in short: as §1
B16 [25] = assay: Cytotoxic activity against solid tumor, B16 (murine melanoma) concentration of agent required to reduce cell viability by 90%; format: functional; details: Mus musculus; in short: as §1
CHO [26] = assay: Cytotoxic activity against solid tumor, CHO (Chinese hamster ovaric carcinoma) concentration of agent required to reduce cell viability by 50%; format: functional, cell-based; details: Cricetulus griseus; in short: as §1
CHO [27] = assay: Cytotoxic activity against solid tumor, CHO (Chinese hamster ovaric carcinoma) concentration of agent required to reduce cell viability by 90%; format: functional; details: Cricetulus griseus; in short: as §1
HL-60 [28] = assay: Cytotoxic activity against human promyelocytic leukemia HL-60 concentration of agent required to reduce cell viability by 90%; format: functional; in short: as §1
HL-60 [29] = assay: (§4) Relative cytotoxicity against human promyelocytic leukemia(HL-60) cells; format: functional; in short: as §2
HL-60 [30] = assay: Cytotoxic activity against human promyelocytic leukemia HL-60 concentration of agent required to reduce cell viability by 50%; format: functional, cell-based; in short: as §1
HL-60 [31] = assay: as §4; format: functional, cell-based; in short: as §2
Homo sapiens [32] = organism: Homo sapiens; assay: Relative cytotoxicity against human bone marrow samples; format: functional; in short: as §2
LoVo [33] = assay: Cytotoxic activity against solid tumor, LoVo, (human colon adenocarcinoma) concentration of agent required to reduce cell viability by 50%; format: functional, cell-based; in short: as §1
LoVo [34] = assay: Cytotoxic activity against solid tumor, LoVo, (human colon adenocarcinoma) concentration of agent required to reduce cell viability by 90%; format: functional; in short: as §1
P388 [35] = assay: Cytotoxic activity against murine lymphocytic leukemia P388 concentration of agent required to reduce cell viability by 50%; format: functional, cell-based; details: Mus musculus; in short: as §1
P388 [36] = assay: Cytotoxic activity against murine lymphocytic leukemia P388 concentration of agent required to reduce cell viability by 90%; format: functional; details: Mus musculus; in short: as §1
P388 [37] = assay: In vivo antitumor activity against Murine P388 Leukemia at 20 mg/kg dose;(Median survival time of treated mice)/(median survival time of controls) x100; format: functional, Mus musculus; in short: as §3
P388 [38] = assay: In vivo antitumor activity against Murine P388 Leukemia at 6.67 mg/kg dose;(Median survival time of treated mice)/(median survival time of controls) x100; format: functional, Mus musculus; in short: as §3
P388 [39] = assay: In vivo antitumor activity against Murine P388 Leukemia at 60 mg/kg dose;(Median survival time of treated mice)/(median survival time of controls) x100; format: functional, Mus musculus; in short: as §3
[40] = Ratio of cytotoxicity of compound towards bone marrow sample and to that of HL-60 was determined as IC50BM/IC50HL; format: functional; in short: as §2
[41] = Ratio of cytotoxicity of compound towards bone marrow sample and to that of HL-60 was determined as IC50BM/IC90HL; format: functional; in short: as §2
[42] = Ratio of cytotoxicity of compound towards bone marrow sample and to that of HL-60 was determined as IC90BM/IC90HL; format: functional; in short: as §2

## CCN(CC)CCn1c2cc(Cl)c(N)cc2c(=O)c2c(O)cc(O)cc21
B16 [1]
  IC90: 5.9 µM
B16 [2]
  IC50: 1 µM
CHO [3]
  IC50: 1.5 µM
CHO [4]
  IC90: 6.3 µM
HL-60 [5]
  IC90: 10 µM
HL-60 [6]
  IC90: 5.74 µM
HL-60 [7]
  IC50: 3.9 µM
HL-60 [8]
  IC50: 3.61 µM
Homo sapiens [9]
  IC50: 1.52 µM
Homo sapiens [10]
  IC90: 6.46 µM
LoVo [11]
  IC90: 14 µM
LoVo [12]
  IC50: 5.4 µM
[13]
  IC50: 3.6 µM
[14]
  IC90: 11 µM
P388 [15]
  IC50: 1.4 µM
P388 [16]
  IC90: 3.5 µM
P388 [17]
  T/C: 105%
P388 [18]
  T/C: 109%
P388 [19]
  T/C: 110%
P388 [20]
  T/C: 111%
[21]
  Ratio: 0.7
[22]
  Ratio: 0.3
[23]
  Ratio: 0.2

## CCN(CC)CCn1c2cc(Cl)c(N)cc2c(=O)c2c(O)cc(OC)cc21
B16 [24]
  IC50: 1.6 µM
B16 [25]
  IC90: 4 µM
CHO [26]
  IC50: 1.1 µM
CHO [27]
  IC90: 5.9 µM
HL-60 [28]
  IC90: 8.4 µM
HL-60 [29]
  IC90: 2.93 µM
HL-60 [30]
  IC50: 4.2 µM
HL-60 [31]
  IC50: 1.86 µM
Homo sapiens [32]
  IC50: 3.26 µM
  IC90: 14.8 µM
LoVo [33]
  IC50: 1.5 µM
LoVo [34]
  IC90: 6.3 µM
[13]
  IC50: 5 µM
[14]
  IC90: 11 µM
P388 [35]
  IC50: 3.8 µM
P388 [36]
  IC90: 8 µM
P388 [37]
  T/C: 97%
P388 [38]
  T/C: 83%
P388 [39]
  T/C: 100%
[40]
  Ratio: 1.2
[41]
  Ratio: 0.8
[42]
  Ratio: 4.1

## COc1cc([C@@H]2c3cc4c(cc3[C@@H](O[C@@H]3O[C@@H]5CO[C@@H](C)O[C@H]5[C@H](O)[C@H]3O)[C@H]3COC(=O)[C@H]23)OCO4)cc(OC)c1O [ETOPOSIDE]
B16 [24]
  IC50: 0.32 µM
B16 [25]
  IC90: 1.9 µM
CHO [26]
  IC50: 0.35 µM
CHO [27]
  IC90: 7.7 µM
HL-60 [28]
  IC90: 3.1 µM
HL-60 [29]
  IC90: 0.73 µM
HL-60 [30]
  IC50: 1.2 µM
HL-60 [31]
  IC50: 0.367 µM
Homo sapiens [32]
  IC50: 0.99 µM
  IC90: 7.02 µM
LoVo [33]
  IC50: 2.3 µM
LoVo [34]
  IC90: 44 µM
[13]
  IC50: 1.1 µM
[14]
  IC90: 4.5 µM
P388 [35]
  IC50: 0.24 µM
P388 [36]
  IC90: 0.63 µM
[40]
  Ratio: 1.8
[41]
  Ratio: 0.9
[42]
  Ratio: 5.6

From ChEMBL document CHEMBL1132240, “Design and synthesis of modified quinolones as antitumoral acridones” (J Med Chem, 1999)
